For one series, the system named is Human rhinovirus 1A. Description: Antiviral activity against HRV1A in HeLa cells. It is filed as functional, organism-based. In outline:
(§1)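 Cytopathic-effect inhibition assays in HeLa cells infected with pleconaril-sensitive HRV-1A, -2, -14 or -16. Dose-dependent inhibition of virus-induced CPE was measured, and the 50% inhibitory concentration (IC50) was derived.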

Series [1] can be described thus: Cytotoxicity against human HeLa cells after 72 hrs. It is filed as cell-based.
Another series concerns rhinovirus B14. Description: Antiviral activity against HRV14 in HeLa cells. It is filed as functional, organism-based. In outline: as §1
Series [2] in a line: Selectivity index, ratio of CC50 for HeLa cells to IC50 for HRV2 in HeLa cells. It is filed as functional, Homo sapiens.
Series [3] has as its system rhinovirus A16. Briefly: Antiviral activity against HRV16 in HeLa cells. It is filed as functional, organism-based. The gist of the method: as §1
In series [4] the test system is rhinovirus A2. Description: Antiviral activity against HRV2 in HeLa cells. To be noted: Rhinovirus A. It is filed as functional, organism-based. In outline:
as §1

Series [5] has as its system rhinovirus A2. Description: Inactivation of HRV2 assessed as reduction in plaque at 2.5 ug/ml after 1 hr. It is filed as functional, organism-based. In outline: (§2)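 Direct-inactivation test using a modified plaque-reduction format. HRV-2 was incubated with or without compound at 37 °C for 1 h, and the suspensions were then diluted 100-fold. Residual virus titer was determined by plaque assay on HeLa cells, with pleconaril run as positive control.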

Series [6] concerns rhinovirus A2. Briefly: Inhibition of HRV2 absorption on HeLa cells assessed as reduction in plaques at 2.5 ug/ml after 2 hrs. It is filed as functional. To be noted: Rhinovirus A.
The subject of series [7] is rhinovirus A2. Briefly: Inactivation of HRV2 assessed as reduction in plaque at 0.25 ug/ml after 1 hr. It is filed as functional. Also noted: scale not given: the % may be the effect or the level left. In outline:
as §2

In series [8] the test system is rhinovirus A2. Briefly: Inhibition of HRV2 replication cycle progression. It is filed as functional, organism-based. To be noted: Rhinovirus A.
Series [9] concerns rhinovirus A16. Briefly: Inhibition of HRV16 replication cycle progression. It is filed as functional, organism-based. The note with it: Rhinovirus A.
Series [10] can be described thus: Selectivity for HRV2 over HRV16. It is filed as functional.
For series [11], the system named is rhinovirus A2. Briefly: Inhibition of HRV2 absorption on HeLa cells assessed as reduction in plaques at 0.25 ug/ml after 2 hrs. To be noted: Rhinovirus A. It is filed as functional.

Values after ≈ are worked out from the molar mass of the structure shown. Active and inactive are the calls of the source. No cut-off for these calls is given here.

For `C=C1CC[C@@H](O)C(C)(C)C1CC/C(C)=C/COc1ccc2ccc(=O)oc2c1` (some centres not stated) [FARNESIFEROL B], the outcome in the series on Human rhinovirus 1A, in the series with rhinovirus B14 and in the series on rhinovirus A16 [3] was inactive. In addition, half-maximal cytotoxicity in series [1] (CC50 at 72 h) was put at 8.2 µg/mL (≈ 21.4 µM). Besides, the “Ratio CC50/IC50” value in series [2] was found to be 8.2. Also, 1 µg/mL (≈ 2.61 µM) corresponded to half-maximal inhibition in the series with rhinovirus A2 [4] (IC50).

As to `C/C(=C\COc1ccc2ccc(=O)oc2c1)CCC1C(C)(C)[C@H]2CC[C@]1(C)O2` (some centres not stated) [FARNESIFEROL], the outcome in the series with rhinovirus A2 [5], in the series on Human rhinovirus 1A, in the series with rhinovirus B14 and with rhinovirus A16 [3] was inactive. Also, half-maximal cytotoxicity in series [1] (CC50 at 72 h) was put at 7.7 µg/mL (≈ 20.1 µM). In addition, the inhibition – broadly, how much of the control response was suppressed – at 2.5 µg/mL in the series with rhinovirus A2 [6] was found to be 35.2%. Further, in [2], the “Ratio CC50/IC50” value was 8.02. Besides, half-maximal inhibition with rhinovirus A2 [4] (IC50) required 0.96 µg/mL (≈ 2.51 µM).

`CC(=O)O[C@H]1CC[C@]2(C)[C@H](CC[C@@](C)(O)[C@@H]2COc2ccc3ccc(=O)oc3c2)C1(C)C` [KELLARIN]: the result in the series on Human rhinovirus 1A, in the series on rhinovirus B14 and in the series with rhinovirus A16 [3] was inactive. Further, the CC50 – broadly, the concentration at which the toxic effect on the cells reaches its halfway point – at 72 h in series [1] amounted to 15.5 µg/mL (≈ 35 µM). Moreover, in [2], the “Ratio CC50/IC50” value is on record as less than 1. In addition, the 50% inhibitory concentration (IC50) – broadly, the point on the concentration scale where inhibition reaches its midpoint – in the series with rhinovirus A2 [4] is more than 15.5 µg/mL.

As for `C[C@H]1CC=C2[C@H](CC[C@H](O)C2(C)C)[C@@]1(C)COc1ccc2ccc(=O)oc2c1` [MICROLOBIDENE], the result in the series with Human rhinovirus 1A, with rhinovirus B14 and in the series on rhinovirus A16 [3] was inactive. Besides, in series [1], the 50% cytotoxic concentration (CC50) at 72 h stood at 10 µg/mL (≈ 26.1 µM). Also, the “Ratio CC50/IC50” value in [2] is listed as less than 1. This compound came in with an IC50 in the series on rhinovirus A2 [4] of more than 10 µg/mL.

As for `Cc1cc(CCCOc2c(C)cc(-c3noc(C(F)(F)F)n3)cc2C)on1` [PLECONARIL], the IC50 is 0.02 µg/mL (≈ 0.0524 µM) in the series on Human rhinovirus 1A, 0.02 µg/mL (≈ 0.0524 µM) in the series on rhinovirus B14 (Rhinovirus B), 0.02 µg/mL (≈ 0.0524 µM) with rhinovirus A16 [3] (Rhinovirus A) and 0.01 µg/mL (≈ 0.0262 µM) with rhinovirus A2 [4]. Besides, the Activity in the series with rhinovirus A2 [7] stood at 84.3%. For the same compound, the CC50 at 72 h in series [1] came out at 12.6 µg/mL (≈ 33 µM). Also, the values for the EC50 with rhinovirus A2 [8] and in the series on rhinovirus A16 [9] were 40 nM and 570 nM, respectively. In series [2], the “Ratio CC50/IC50” value amounted to 1260. Also, the Selectivity ratio in [10] came to 10. The inhibition at 0.25 µg/mL with rhinovirus A2 [11] worked out at 100%.

Source of the values: ChEMBL document CHEMBL1142266, “Structure-based virtual screening for the discovery of natural inhibitors for human rhinovirus coat protein” (J Med Chem, 2008).
